Columns and labels:
[1] = target: Transient receptor potential cation channel subfamily V member 1 (Homo sapiens) (UniProt Q8NER1); test: Binding affinity to TRPV1 (unknown origin) at 10 uM
Method in brief: (§1)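 Selectivity screen at 10 µM across CEREP and internal target panels. Readout is percent binding, with 50% as the threshold.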

[2] = target: Sodium channel protein type 9 subunit alpha (Homo sapiens) (UniProt Q15858); test: Binding affinity to Nav1.7 (unknown origin) at 10 uM; method in brief: as §1
[3] = target: Voltage-dependent L-type calcium channel subunit alpha-1C (Homo sapiens, UniProt Q13936); test: Binding affinity to Cav1.2 (unknown origin) at 10 uM; method in brief: as §1
[4] = target: Voltage-dependent N-type calcium channel subunit alpha-1B (Homo sapiens) (UniProt Q00975); test: Binding affinity to Cav2.2 (unknown origin) at 10 uM; method in brief: as §1
[5] = target: Voltage-dependent T-type calcium channel subunit alpha-1H (Homo sapiens) (UniProt O95180); test: Binding affinity to Cav3.2 (unknown origin) at 10 uM; method in brief: as §1
[6] = target: Voltage-gated inwardly rectifying potassium channel KCNH2 (Homo sapiens, UniProt Q12809); test: Binding affinity to human ERG at 10 uM; method in brief: as §1
[7] = Total plasma clearance in rat at 1 mg/kg, iv; assay type: ADME, organism-based
Method in brief: (§2)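 Rat pharmacokinetics: iv dose 1 mg/kg; po dose 1 or 2 mg/kg depending on compound. AUC taken over 0–8 h. Unbound parameters calculated using plasma free fraction.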

[8] = […] plasma clearance in rat at 1 mg/kg, iv; assay type: ADME, organism-based; conditions: read-out: CL free (converted); method in brief: as §2
[9] = Volume of distribution at steady state in rat at 1 mg/kg, iv or 2 mg/kg, po; assay type: ADME, organism-based; conditions: in vivo, read-out: Vdss; method in brief: as §2
[10] = Half life in rat at 1 mg/kg, iv; assay type: ADME, organism-based; conditions: in vivo; method in brief: as §2
[11] = Cmax in rat at 1 mg/kg, iv or 2 mg/kg, po; assay type: ADME, organism-based; conditions: in vivo; method in brief: as §2
[12] = AUC(0 to 8 hrs) in rat at 2 mg/kg, po; assay type: ADME, organism-based; set-up: time < 6 hr, dose 2 mg/kg, route oral; conditions: in vivo; method in brief: as §2
Rattus norvegicus [13] = test: Unbound AUC(0 to 8 hrs) in rat at 2 mg/kg, po; assay type: ADME, organism-based; conditions: in vivo; method in brief: as §2
[14] = Oral bioavailability in rat at 2 mg/kg; assay type: ADME, organism-based; conditions: in vivo; method in brief: as §2
Rattus norvegicus [15] = test: Toxicity in chronic constriction injury Sprague-Dawley rat model of neuropathic pain assessed as overt impairments at 10 to 100 mg/kg, po; assay type: organism-based; conditions: in vivo
Rattus norvegicus [16] = test: Toxicity in chronic constriction injury Sprague-Dawley rat model of neuropathic pain assessed as behavioral changes at 10 to 100 mg/kg, po; assay type: organism-based; conditions: in vivo
Rattus norvegicus [17] = test: Toxicity in sciatic nerve ligation Sprague-Dawley rat model of neuropathic pain assessed as overt impairments at 10 to 100 mg/kg, po; assay type: organism-based; conditions: in vivo
Rattus norvegicus [18] = test: Toxicity in sciatic nerve ligation Sprague-Dawley rat model of neuropathic pain assessed as behavioral changes at 10 to 100 mg/kg, po; assay type: organism-based; conditions: in vivo
Rattus norvegicus [19] = test: Toxicity in Sprague-Dawley rat reserpine model of central pain assessed as behavioral changes at 10 to 100 mg/kg, po; assay type: organism-based; conditions: in vivo
[20] = Ratio of drug level in plasma to brain in Sprague-Dawley rat; assay type: ADME, cell-free; conditions: in vivo
[21] = target: T1, Transient receptor potential cation channel subfamily V member 3 (Homo sapiens) (UniProt Q8NET8); test: Binding affinity to TRPV3 (unknown origin) at 10 uM
T1 sequence (whole entry): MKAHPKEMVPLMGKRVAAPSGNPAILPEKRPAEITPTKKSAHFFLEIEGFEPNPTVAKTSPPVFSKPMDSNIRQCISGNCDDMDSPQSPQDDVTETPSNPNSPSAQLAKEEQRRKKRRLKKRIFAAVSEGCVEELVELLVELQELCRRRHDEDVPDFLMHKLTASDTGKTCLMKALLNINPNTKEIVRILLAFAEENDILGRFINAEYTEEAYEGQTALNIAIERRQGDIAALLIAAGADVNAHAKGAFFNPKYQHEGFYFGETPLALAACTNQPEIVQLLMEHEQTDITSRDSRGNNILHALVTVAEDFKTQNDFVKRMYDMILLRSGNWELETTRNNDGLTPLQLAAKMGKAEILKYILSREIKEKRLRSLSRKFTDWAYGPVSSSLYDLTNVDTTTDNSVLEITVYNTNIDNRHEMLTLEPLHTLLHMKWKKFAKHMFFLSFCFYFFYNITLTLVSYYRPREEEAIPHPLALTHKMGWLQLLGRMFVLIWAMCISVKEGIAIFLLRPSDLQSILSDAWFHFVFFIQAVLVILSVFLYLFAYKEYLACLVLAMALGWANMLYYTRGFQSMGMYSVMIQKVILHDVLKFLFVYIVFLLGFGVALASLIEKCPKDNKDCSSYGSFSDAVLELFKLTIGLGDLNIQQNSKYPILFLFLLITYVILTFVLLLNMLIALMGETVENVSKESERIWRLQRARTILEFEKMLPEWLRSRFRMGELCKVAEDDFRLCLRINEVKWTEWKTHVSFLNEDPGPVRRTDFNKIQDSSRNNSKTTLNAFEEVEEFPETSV

[22] = target: T2, Transient receptor potential cation channel subfamily V member 3 (Homo sapiens, UniProt Q8NET8); test: Antagonist activity at human TRPV3 expressed in recombinant HEK293 cells assessed as inhibition of 2-APB induced calcium flux by FLIPR analysis; assay type: cell-based
T2 sequence (Q8NET8 whole entry): T1 sequence (whole entry)
Method in brief: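 HEK293 cells stably expressing human TRPV3 (I25V variant), plated the day before in DMEM + 10% FBS at 37 °C, 5% CO2. Calcium 4 dye loaded in Ca/Mg-free HEPES D-PBS pH 7.4 for 1–2 h at room temperature. Compound dilutions added with 3 min baseline, then 2-APB at 60 µM final; Ca2+ flux read 3 min on FLIPR. Kb from at least duplicates, averaged across independent runs.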

Liver microsome [23] = test: Unbound intrinsic clearance in rat liver microsomes after 5 hrs by LC-MS/MS analysis; assay type: ADME
Method in brief: (§3)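 Microsomal stability run in an automated high-throughput plate format. Intrinsic clearance corrected for nonspecific microsomal binding using measured unbound fraction (fu,mic), reported as unbound Clint in L/h/kg.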

Liver microsome [24] = test: Unbound intrinsic clearance in human liver microsomes after 5 hrs by LC-MS/MS analysis; assay type: ADME; method in brief: as §3
Rattus norvegicus [25] = species on record: Rattus norvegicus; test: Cardiotoxicity in rat assessed as increase in mean arterial pressure; assay type: toxicity, organism-based, Artery; conditions: in vivo
[26] = target: T3, Nuclear receptor subfamily 1 group I member 2 (Homo sapiens, UniProt O75469); test: Activation of human PXR; assay type: ADME; conditions: human
T3 sequence (O75469 whole entry): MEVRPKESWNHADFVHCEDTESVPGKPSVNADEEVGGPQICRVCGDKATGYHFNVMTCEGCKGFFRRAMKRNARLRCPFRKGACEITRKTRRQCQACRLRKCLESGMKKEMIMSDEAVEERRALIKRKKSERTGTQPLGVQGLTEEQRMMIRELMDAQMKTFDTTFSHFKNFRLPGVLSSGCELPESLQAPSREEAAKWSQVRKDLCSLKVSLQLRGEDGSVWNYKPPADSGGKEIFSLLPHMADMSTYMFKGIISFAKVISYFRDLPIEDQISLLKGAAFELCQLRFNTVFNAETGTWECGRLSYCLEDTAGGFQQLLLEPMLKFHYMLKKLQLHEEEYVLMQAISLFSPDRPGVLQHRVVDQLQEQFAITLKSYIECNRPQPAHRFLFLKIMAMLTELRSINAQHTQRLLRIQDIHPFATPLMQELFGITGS

Transient receptor potential cation channel subfamily V member 1 (Homo sapiens), sequence (Q8NER1 whole entry): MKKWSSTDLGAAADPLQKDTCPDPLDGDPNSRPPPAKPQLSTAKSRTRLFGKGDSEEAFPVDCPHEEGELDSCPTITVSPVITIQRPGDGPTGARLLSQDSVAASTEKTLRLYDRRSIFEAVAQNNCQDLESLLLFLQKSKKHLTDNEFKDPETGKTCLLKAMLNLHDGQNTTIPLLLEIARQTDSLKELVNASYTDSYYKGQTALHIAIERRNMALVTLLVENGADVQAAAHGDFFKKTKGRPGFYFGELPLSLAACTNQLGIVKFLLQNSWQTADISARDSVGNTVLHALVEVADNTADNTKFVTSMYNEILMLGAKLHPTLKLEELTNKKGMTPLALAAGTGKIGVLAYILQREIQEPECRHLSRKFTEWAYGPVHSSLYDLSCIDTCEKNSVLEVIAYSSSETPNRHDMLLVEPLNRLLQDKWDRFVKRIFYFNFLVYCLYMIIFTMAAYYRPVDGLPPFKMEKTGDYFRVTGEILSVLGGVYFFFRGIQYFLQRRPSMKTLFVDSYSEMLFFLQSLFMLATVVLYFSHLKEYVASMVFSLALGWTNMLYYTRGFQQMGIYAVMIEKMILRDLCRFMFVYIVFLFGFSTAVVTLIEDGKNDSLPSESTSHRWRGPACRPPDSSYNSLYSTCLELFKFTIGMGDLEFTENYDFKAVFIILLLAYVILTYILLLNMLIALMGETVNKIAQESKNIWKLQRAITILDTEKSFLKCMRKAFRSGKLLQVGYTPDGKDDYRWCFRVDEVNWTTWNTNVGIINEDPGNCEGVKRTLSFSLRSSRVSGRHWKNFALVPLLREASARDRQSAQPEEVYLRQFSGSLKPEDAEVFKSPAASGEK
Sodium channel protein type 9 subunit alpha (Homo sapiens), sequence (Q15858 whole entry, looked up): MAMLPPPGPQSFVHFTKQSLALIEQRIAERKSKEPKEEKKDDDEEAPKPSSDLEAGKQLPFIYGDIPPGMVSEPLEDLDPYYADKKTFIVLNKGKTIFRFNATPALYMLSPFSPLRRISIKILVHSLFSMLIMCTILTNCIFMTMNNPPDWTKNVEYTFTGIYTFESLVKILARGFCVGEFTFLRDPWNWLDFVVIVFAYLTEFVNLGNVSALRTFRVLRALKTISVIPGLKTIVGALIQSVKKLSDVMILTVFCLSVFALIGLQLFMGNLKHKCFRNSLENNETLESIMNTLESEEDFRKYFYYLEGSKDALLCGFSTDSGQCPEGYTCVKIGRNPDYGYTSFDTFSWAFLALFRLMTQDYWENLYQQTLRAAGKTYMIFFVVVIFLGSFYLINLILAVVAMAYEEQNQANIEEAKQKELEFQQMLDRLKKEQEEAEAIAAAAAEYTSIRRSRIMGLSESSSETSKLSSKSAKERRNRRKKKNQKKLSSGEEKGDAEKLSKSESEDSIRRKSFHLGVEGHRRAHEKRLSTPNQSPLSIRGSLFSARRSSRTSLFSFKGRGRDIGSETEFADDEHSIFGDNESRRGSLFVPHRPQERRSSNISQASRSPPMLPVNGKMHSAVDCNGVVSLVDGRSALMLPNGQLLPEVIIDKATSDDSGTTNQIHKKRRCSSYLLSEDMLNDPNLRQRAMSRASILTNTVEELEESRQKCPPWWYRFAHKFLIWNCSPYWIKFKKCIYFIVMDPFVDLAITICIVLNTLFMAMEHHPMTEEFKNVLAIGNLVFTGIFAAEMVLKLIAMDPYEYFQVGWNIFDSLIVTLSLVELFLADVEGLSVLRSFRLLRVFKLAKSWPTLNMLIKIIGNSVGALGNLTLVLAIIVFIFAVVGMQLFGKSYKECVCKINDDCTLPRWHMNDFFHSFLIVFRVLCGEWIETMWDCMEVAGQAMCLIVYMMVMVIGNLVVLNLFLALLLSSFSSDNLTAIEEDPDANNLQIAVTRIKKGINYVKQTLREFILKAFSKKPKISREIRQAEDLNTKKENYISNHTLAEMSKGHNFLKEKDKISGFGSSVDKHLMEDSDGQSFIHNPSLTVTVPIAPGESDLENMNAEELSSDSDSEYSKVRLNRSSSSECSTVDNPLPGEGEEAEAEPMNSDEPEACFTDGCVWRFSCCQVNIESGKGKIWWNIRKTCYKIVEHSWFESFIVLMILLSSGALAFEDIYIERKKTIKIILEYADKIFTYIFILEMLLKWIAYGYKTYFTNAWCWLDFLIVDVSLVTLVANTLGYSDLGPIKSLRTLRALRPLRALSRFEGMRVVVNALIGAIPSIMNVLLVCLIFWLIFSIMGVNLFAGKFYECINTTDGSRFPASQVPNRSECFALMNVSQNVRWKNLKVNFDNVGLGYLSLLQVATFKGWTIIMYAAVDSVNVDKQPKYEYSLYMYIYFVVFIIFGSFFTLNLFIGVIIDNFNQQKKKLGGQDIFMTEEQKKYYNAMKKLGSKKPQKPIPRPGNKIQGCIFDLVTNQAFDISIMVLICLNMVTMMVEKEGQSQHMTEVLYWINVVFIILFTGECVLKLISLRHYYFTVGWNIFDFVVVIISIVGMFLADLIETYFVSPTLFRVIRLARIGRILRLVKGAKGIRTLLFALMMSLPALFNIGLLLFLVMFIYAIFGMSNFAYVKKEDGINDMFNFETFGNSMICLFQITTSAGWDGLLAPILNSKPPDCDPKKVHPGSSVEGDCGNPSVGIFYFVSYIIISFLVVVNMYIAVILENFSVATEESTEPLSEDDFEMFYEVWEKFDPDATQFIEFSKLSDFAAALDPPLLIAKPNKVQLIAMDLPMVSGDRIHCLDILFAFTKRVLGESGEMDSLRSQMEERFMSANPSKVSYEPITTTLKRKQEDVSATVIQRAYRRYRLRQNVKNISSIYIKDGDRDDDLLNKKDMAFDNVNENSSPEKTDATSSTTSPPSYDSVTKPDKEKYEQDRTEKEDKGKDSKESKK
Voltage-gated inwardly rectifying potassium channel KCNH2, sequence (Q12809 whole entry): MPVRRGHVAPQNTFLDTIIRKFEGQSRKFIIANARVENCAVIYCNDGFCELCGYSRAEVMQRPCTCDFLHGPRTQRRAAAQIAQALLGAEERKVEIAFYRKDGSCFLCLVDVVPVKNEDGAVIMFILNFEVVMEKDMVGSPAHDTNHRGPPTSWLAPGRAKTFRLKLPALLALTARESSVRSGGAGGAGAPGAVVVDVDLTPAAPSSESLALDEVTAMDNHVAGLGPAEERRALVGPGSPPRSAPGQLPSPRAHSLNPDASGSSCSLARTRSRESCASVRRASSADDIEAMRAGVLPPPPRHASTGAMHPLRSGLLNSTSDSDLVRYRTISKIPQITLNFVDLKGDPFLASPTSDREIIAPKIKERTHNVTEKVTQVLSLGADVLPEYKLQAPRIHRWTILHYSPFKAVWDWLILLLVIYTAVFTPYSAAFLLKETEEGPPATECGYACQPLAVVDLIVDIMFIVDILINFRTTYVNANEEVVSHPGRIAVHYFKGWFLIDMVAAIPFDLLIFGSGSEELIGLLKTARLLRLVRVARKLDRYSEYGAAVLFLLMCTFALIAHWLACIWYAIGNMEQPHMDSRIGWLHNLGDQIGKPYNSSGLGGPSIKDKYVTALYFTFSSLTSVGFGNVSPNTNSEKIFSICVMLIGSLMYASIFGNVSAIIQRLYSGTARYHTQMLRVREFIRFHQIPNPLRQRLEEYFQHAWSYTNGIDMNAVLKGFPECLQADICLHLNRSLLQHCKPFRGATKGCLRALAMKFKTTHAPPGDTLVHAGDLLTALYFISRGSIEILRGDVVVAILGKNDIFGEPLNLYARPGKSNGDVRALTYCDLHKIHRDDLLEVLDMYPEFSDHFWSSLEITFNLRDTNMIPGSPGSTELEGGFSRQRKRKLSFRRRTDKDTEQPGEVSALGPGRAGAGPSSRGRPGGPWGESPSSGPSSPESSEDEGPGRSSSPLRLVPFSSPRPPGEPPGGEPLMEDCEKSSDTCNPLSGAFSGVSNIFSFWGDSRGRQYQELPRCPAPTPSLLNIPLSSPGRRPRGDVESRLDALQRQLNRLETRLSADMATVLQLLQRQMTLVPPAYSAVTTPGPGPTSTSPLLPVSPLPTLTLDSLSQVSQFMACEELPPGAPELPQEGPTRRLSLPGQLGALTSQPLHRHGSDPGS

SMILES: C[C@]1(O)C[C@](c2cc(C(F)(F)F)ccn2)([C@H](O)c2ccccn2)C1 (mixture of isomers)
- Activity [1]: < 50%
- Activity [2]: < 50%
- Activity [3]: < 50%
- Activity [4]: < 50%
- Activity [5]: < 50%
- Activity [6]: < 50%
- clearance [7]: 26.7 mL/min/kg
- clearance [8]: 41.7 mL/min/kg
- Vd [9]: 1.4 L/kg
- half-life [10]: 30 min
- Cmax [11]: 190 ng/mL
- AUC(0-t) at 6 h [12]: 380 ng·h/mL
- fAUC (Rattus norvegicus [13]): 0.24 µg·h/mL
- bioavailability [14]: 26%
- Activity (Rattus norvegicus [15]): Non-toxic
- Activity (Rattus norvegicus [16]): Non-toxic
- Activity (Rattus norvegicus [17]): Non-toxic
- Activity (Rattus norvegicus [18]): Non-toxic
- Activity (Rattus norvegicus [19]): Non-toxic
- Ratio [20]: 1
- Activity [21]: > 50%
- IC50 [22]: 930 nM
- CL free (Liver microsome [23]): 6 L/h/kg
- CL free (Liver microsome [24]): 2 L/h/kg
- Activity (Rattus norvegicus [25]): Non-toxic
- Activity [26]: Not Active

Source: ChEMBL document CHEMBL3826935, “Synthesis and Pharmacology of (Pyridin-2-yl)methanol Derivatives as Novel and Selective Transient Receptor Potential Vanilloid 3 Antagonists” (J Med Chem, 2016)
